Bioassay records: PubChem, several laboratories
Shown are actives, neighbours in structure and some others; about 1% of the full set was active somewhere.
GSIS activator = primary screen for activators of insulin secretion dependent on glucose, INS-1E cells, GLuc reporter luminescence | hit rate 0.61% among 370,000 | AID 743287 | activation, % at 16.6 µM | INS-1E GLuc reporter insulin secretion, 2-3 h;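 active = lowest replicate activation of at least 40%, so every replicate reaches that level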;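 also: 0% = median of neutral control wells and 100% = median of IBMX positive control wells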
XiGFP reactiv = X-chromosome reactivation activator; activation, % at 7.58 µM; XiGFP mouse fibroblasts, % GFP-positive cells imaging, 3 d; cells co-treated with 5-aza-dC sensitizer; scaled so ellipticine positive control = 100%; hit rate 0.055% among 360,000; AID 743238;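 active = mean normalized replicate activation at least 10% and every replicate at or above 10%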;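 also: 0% = median of on-plate neutral control wells and 100% = ellipticine 6 µM median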
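System: 68-5-11 XiGFP fibroblast line | Buffer or medium: DMEM containing 5-aza-dC | Compound: Single point | Times: Compounds 3 days, fix/stain 15 min at room temperature | Benchmarks: Positive control ellipticine, 6 µM final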
CaV13 ICDI inh = Primary screen for inhibitors of IQ motif and Ca2+-dependent inactivation inhibitor domain binding in CACNA1D, Förster resonance energy transfer in living cells, …; HEK cells, CFP/YFP FRET ICDI-IQ, plate reader, 10 min; percent FRET-ratio fall versus neutral wells; inhibition, % at 12.3 µM; hit rate 0.098% among 340,000; AID 743397;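 active = mean replicate inhibition of at least 30% and at least 1% of replicates passing that level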;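 also: 0% = median of the neutral control wells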
FXN GAA850 act = increases GAA850 frataxin promoter reporter activity. activation, % at 6 µM. HEK293 lucGAA850 FXN promoter luciferase reporter, 24 h; percent of 10 µM SAHA response. hit rate 0.56% among 360,000;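 active = activation above the average of all compounds screened plus 3 SD, cutoff fixed separately per campaign, cut at about 7.5% in these data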;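 also: 0% = DMSO wells and 100% = 10 µM SAHA wells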
An asterisk follows results filed as active; x = not tested or not shown; + = active, no number; ! = a repeat was not active.

SMILES	GSIS activator	XiGFP reactiv	CaV13 ICDI inh	FXN GAA850 act
CCC(=O)N1CCC2(CC1)CN(C(=O)Nc1ccccc1F)[C@H](CO)c1c2c2ccc(OC)cc2n1C	-35	0	x	x
COc1ccc(NC(=O)C2CCC(CNS(=O)(=O)c3cccs3)CC2)cc1 (configuration not stated)	4	0	31*	0
CC(=O)Nc1ccc2c(c1)C(=O)N(C)C[C@H](C)[C@@H](CN(C)S(C)(=O)=O)O2	4	0	x	x
Cc1cccc(C)c1OCC(=O)N=Nc1c(O)[nH]c2ccc(Br)cc12	51*	x	-4	-3
CC[C@H](C)Cc1cn([C@@H](CCCCN)C(=O)NCCCCCCCCCCC(=O)N2CCNCC2)nn1	40*	0	-5	0
O=C(O)C[C@@H]1CC[C@H](NC(=O)c2ccncc2)[C@@H](CO)O1	7	1	x	x
CC(=O)N1N=C(c2ccc(Br)cc2)OC1(C)CC(=O)Nc1ccccc1 (configuration not stated)	57*	0	-5	0
C[C@H]1CN([C@@H](C)CO)C(=O)Cc2cc(NC(=O)Cc3cn(C)c4ccccc34)ccc2O[C@H]1CN(C)C(=O)Nc1ccccc1	-2	0	x	x
O=C(COc1nncc2ccccc12)Nc1c(F)c(F)c(F)c(F)c1F	-3	0	-1	2
Oc1ccc(N=C/C=C/c2cccc(Br)c2)cc1-c1nc2ccccc2s1	x	x	x	14*
CCOc1ccc(C(=O)NCC(=O)Nc2cc(C)ccn2)cc1OCC	44*	0	-6	3
O=C(Cn1cnc2c(OCc3ccccc3)ncnc21)NCc1ccccn1	41*	0	-6	0
O=C(C[C@H]1C=C[C@@H](NC(=O)C2CC2)[C@@H](CO)O1)NCC1CC1	8	0	x	x
Cc1cccc(S(=O)(=O)N2C[C@H](O)COC[C@@H]3O[C@H](CC(=O)NCc4ccncn4)CC[C@H]32)c1	8	0	x	x
Cn1nnnc1Sc1ncnc2scc(-c3ccc(F)cc3)c12	61*	x	-6	-2
O=C(c1ccccc1)N1CC[C@@H]2[C@@H](CO)Nc3ccc(C#Cc4cccnc4)cc3[C@@H]21	16	0	x	x
CSc1nsc(SCC(=O)Nc2ccc(O)c(C(=O)O)c2)n1	40*	0	-7	1
N#CC(C#N)=C1C=CC=CN1/C(=C\c1ccccc1Cl)C(=O)c1ccccc1	20	2	-3	4
COC(=O)[C@H]1[C@H](CO)[C@H]2Cn3c(ccc(-c4cccc(F)c4)c3=O)[C@H]2N1C(C)=O	7	0	x	x
CCOC(=O)c1ccc(CSC(=N)N)o1	2	0	5	7
C[C@@H]1CCCCO[C@H](CN(C)C)[C@@H](C)CN([C@@H](C)CO)C(=O)c2cc(NC(=O)NC3CCCCC3)ccc2O1	7	0	x	x
COc1ccc(-c2ccc(SCC(=O)Nc3cc(C)on3)nn2)cc1OC	57*	x	-5	3
Cc1c(NC(=O)c2cc(-c3cccc(Cl)c3)on2)c(=O)n(-c2ccccc2)n1C	-14	0	-2	1
Cc1cccc(N(Cc2ccccc2)C(=O)CCl)c1	97*	0	-7	-10
O=C(C[C@@H]1C=C[C@@H](NS(=O)(=O)c2ccc(F)cc2)[C@H](CO)O1)NCCc1ccncc1	3	0	x	x
SMILES	GSIS activator	XiGFP reactiv	CaV13 ICDI inh	FXN GAA850 act
C=CCN(Cc1ccc(OC)c(OC)c1)C(=O)N1CCOCC1	53*	0	-20	2
C[C@@H]1CN([C@H](C)CO)C(=O)c2cc(NC(=O)CCN3CCOCC3)ccc2O[C@@H]1CN(C)Cc1ccc2c(c1)OCO2	-1	-1	x	x
O=[N+]([O-])c1ccc(C(O)CN2CCN(C/C=C/c3ccccc3)CC2)cc1 (configuration not stated)	51*	0	-19	0
COc1cc(-c2nc(-c3cccnc3)no2)cc(OC)c1OC	15	0	-2	4
CCCC(=O)N1CC2(CCN(C(=O)NC(C)C)CC2)c2c(n(C)c3cc(OC)ccc23)[C@@H]1CO	16	0	x	x
Cc1ccc(C2C(C(=O)c3ccco3)=C(O)C(=O)N2c2nnc(C)s2)cc1 (configuration not stated)	x	x	-4	1
C[C@H](CO)N1C[C@H](C)[C@H](CN(C)C(=O)[C@H](C)c2ccccc2)OCc2ccccc2-c2c(n(C)c3ccccc23)C1=O	-16	0	x	x
COC(=O)C1=C(C)N(Cc2ccccc2C(F)(F)F)C(=NCc2ccc(OC)cc2)NC1c1ccc(Cl)cc1 (configuration not stated)	87*	0	-3	x
COc1cccc(-c2ccc([C@@H]3[C@H]4CN(C(=O)CN5CCOCC5)CC(=O)N4[C@H]3CO)cc2)c1	-1	1	x	x
CN1CCCC1CCNC1C2CC3CC(C2)CC1C3 (configuration not stated)	46*	x	-8	2
COc1ccc(NC(=O)c2sc3nc(N4CCOCC4)c4c(c3c2N)CC(C)(C)OC4)cc1	26	0	x	-1
COc1cc2c(cc1OC)/C(=C/C(C)=O)OC2	119*	0	-15	x
N#Cc1c(NC(=O)c2cnn3cccnc23)sc2c1CCCC2	16	1	-3	2
O=C(NC1CCCC1)c1cccc2c1C(=O)c1ccc(/C=C/c3ccccc3)cc1S2(=O)=O	x	14*	-11	-1
CC(C)N1CCc2c(sc(NC(=O)C3CCCCC3)c2C(N)=O)C1	x	0	-5	0
O=C(N/N=C/c1ccco1)c1cc(-c2ccc3ccccc3c2)n[nH]1	83*	x	-5	3
COc1ccc(CNC(=O)C2Cc3c(-c4cccc(F)c4)ccnc3O2)cc1OC (configuration not stated)	57*	0	-4	0
N=C1/C(=C/c2cccn2-c2ccc([N+](=O)[O-])cc2)C(=O)N=C2SC=CN12	12	0	-4	0
COC(=O)[C@]1(Cc2ccccc2)N[C@H](CN(C)C(=O)Nc2ccc(C)cc2)[C@@H]2C(=O)N(C)C(=O)[C@@H]21	65*	0	-3	-2
CC(=O)N1CC[C@@H]2[C@H]1c1cc(-c3ccccc3)ccc1N(C)[C@H]2CO	14	0	x	x
Cc1cccc(Cn2ccc(-c3ccc(Cl)cc3)c(C#N)c2=O)c1	95*	x	1	-1
COc1ccc(N=C2S/C(=C\c3cc(C)n(C)c3C)C(=O)N2CC(C)C)cc1	x	x	x	6
C[C@H](CO)N1C[C@H](C)[C@H](CN(C)Cc2ccc(C(=O)Nc3ccccc3N)cc2)Oc2ccc(NS(=O)(=O)c3ccc(Cl)cc3)cc2CC1=O	4	1	x	x
CCNc1nc(CC)nc2c1oc1ccccc12	81*	x	-3	2
O=C(C[C@@H]1CC[C@H]2[C@@H](COC[C@H](O)CN2C(=O)Nc2cccc(Cl)c2)O1)N1CCCCC1	-20	0	x	x
SMILES	GSIS activator	XiGFP reactiv	CaV13 ICDI inh	FXN GAA850 act
Cc1nc2c(c(N3CCOCC3)n1)OCC(=O)N2	73*	x	x	4
Cc1ccc(-c2csc3ncnc(SCC(N)=O)c23)cc1	45*	1	-19	2
CCN(c1ccccc1)S(=O)(=O)c1ccc(OC)c(NC(=O)CN(C)C)c1	-8	0	+	0
CCN1/C(=C/c2ccc3cc(C)ccc3[n+]2CC)Sc2cc(C)ccc21	-46	102*	-6	-9
Cc1cccc(-c2cccc3[nH]c4c(c23)CCN2C(=O)[C@H]3[C@H](C)ON(C)[C@H]3C[C@@H]42)c1	9	48*	-9	x
CCC(C)(C)n1nnnc1C(C(C)C)N(Cc1cccnc1)Cc1ccco1 (configuration not stated)	-19	0	-2	1
